According to ChEMBL document CHEMBL5325511, “Discovery of N-(4-(Aminomethyl)phenyl)-5-methylpyrimidin-2-amine Derivatives as Potent and Selective JAK2 Inhibitors” (ACS Med Chem Lett, 2023):

Assays:
BaF3 [1] = test: Induction of apoptosis in mouse BaF3 cells harbouring JAK2 V617F mutant assessed as viable cells at 80 nM incubated for 24 hrs by Annexin V / propidium iodide staining based flow cytometry analysis (reference value: 72.8 %); assay type: functional; conditions: read-out: Activity
In short: (§1)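 Ba/F3 JAK2V617F cells exposed to compound at 20, 40, 80, 160 and 320 nM, then analysed for apoptosis by flow cytometry. Significance vs control by Dunnett's t test.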

BaF3 [2] = test: Induction of apoptosis in mouse BaF3 cells harbouring JAK2 V617F mutant assessed as late apoptotic cells at 40 nM incubated for 24 hrs by Annexin V / propidium iodide staining based flow cytometry analysis (reference value: 12.2 %); assay type: functional; in short: as §1
BaF3 [3] = test: Induction of cell cycle arrest in mouse BaF3 cells harbouring JAK2 […] mutant assessed as accumulation of cells at S phase at 2 nM incubated for 24 hrs by propidium iodide staining based flow cytometry analysis (reference value: 33.80 %); assay type: functional
BaF3 [4] = test: Induction of apoptosis in mouse BaF3 cells harbouring JAK2 V617F mutant assessed as late apoptotic cells at 20 nM incubated for 24 hrs by Annexin V / propidium iodide staining based flow cytometry analysis (reference value: 12.2 %); assay type: functional; in short: as §1
BaF3 [5] = test: Induction of cell cycle arrest in mouse BaF3 cells harbouring JAK2 […] mutant assessed as accumulation of cells at S phase at 4 nM incubated for 24 hrs by propidium iodide staining based flow cytometry analysis (reference value: 33.80 %); assay type: functional
BaF3 [6] = test: Induction of apoptosis in mouse BaF3 cells harbouring JAK2 V617F mutant assessed as late apoptotic cells at 320 nM incubated for 24 hrs by Annexin V / propidium iodide staining based flow cytometry analysis (reference value: 12.2 %); assay type: functional; in short: as §1
BaF3 [7] = test: Induction of apoptosis in mouse BaF3 cells harbouring JAK2 V617F mutant assessed as late apoptotic cells at 160 nM incubated for 24 hrs by Annexin V / propidium iodide staining based flow cytometry analysis (reference value: 12.2 %); assay type: functional; in short: as §1
BaF3 [8] = test: Induction of cell cycle arrest in mouse BaF3 cells harbouring JAK2 […] mutant assessed as accumulation of cells at G0/G1 phase at 16 nM incubated for 24 hrs by propidium iodide staining based flow cytometry analysis (reference value: 56.85 %); assay type: functional
BaF3 [9] = test: Induction of apoptosis in mouse BaF3 cells harbouring JAK2 V617F mutant assessed as late apoptotic cells at 80 nM incubated for 24 hrs by Annexin V / propidium iodide staining based flow cytometry analysis (reference value: 12.2 %); assay type: functional; in short: as §1
BaF3 [10] = test: Induction of cell cycle arrest in mouse BaF3 cells harbouring JAK2 […] mutant assessed as accumulation of cells at G0/G1 phase at 2 nM incubated for 24 hrs by propidium iodide staining based flow cytometry analysis (reference value: 56.85 %); assay type: functional
BaF3 [11] = test: Induction of apoptosis in mouse BaF3 cells harbouring JAK2 V617F mutant assessed as viable cells at 160 nM incubated for 24 hrs by Annexin V / propidium iodide staining based flow cytometry analysis (reference value: 72.8 %); assay type: functional; conditions: read-out: Activity; in short: as §1
[12] = target: T1, Receptor-type tyrosine-protein kinase FLT3 (Homo sapiens, UniProt P36888); test: Inhibition of FLT3 (unknown origin) in presence of Mg/ATP mixture by [gamma p33]-ATP based radiometric assay
T1 sequence (P36888 whole entry): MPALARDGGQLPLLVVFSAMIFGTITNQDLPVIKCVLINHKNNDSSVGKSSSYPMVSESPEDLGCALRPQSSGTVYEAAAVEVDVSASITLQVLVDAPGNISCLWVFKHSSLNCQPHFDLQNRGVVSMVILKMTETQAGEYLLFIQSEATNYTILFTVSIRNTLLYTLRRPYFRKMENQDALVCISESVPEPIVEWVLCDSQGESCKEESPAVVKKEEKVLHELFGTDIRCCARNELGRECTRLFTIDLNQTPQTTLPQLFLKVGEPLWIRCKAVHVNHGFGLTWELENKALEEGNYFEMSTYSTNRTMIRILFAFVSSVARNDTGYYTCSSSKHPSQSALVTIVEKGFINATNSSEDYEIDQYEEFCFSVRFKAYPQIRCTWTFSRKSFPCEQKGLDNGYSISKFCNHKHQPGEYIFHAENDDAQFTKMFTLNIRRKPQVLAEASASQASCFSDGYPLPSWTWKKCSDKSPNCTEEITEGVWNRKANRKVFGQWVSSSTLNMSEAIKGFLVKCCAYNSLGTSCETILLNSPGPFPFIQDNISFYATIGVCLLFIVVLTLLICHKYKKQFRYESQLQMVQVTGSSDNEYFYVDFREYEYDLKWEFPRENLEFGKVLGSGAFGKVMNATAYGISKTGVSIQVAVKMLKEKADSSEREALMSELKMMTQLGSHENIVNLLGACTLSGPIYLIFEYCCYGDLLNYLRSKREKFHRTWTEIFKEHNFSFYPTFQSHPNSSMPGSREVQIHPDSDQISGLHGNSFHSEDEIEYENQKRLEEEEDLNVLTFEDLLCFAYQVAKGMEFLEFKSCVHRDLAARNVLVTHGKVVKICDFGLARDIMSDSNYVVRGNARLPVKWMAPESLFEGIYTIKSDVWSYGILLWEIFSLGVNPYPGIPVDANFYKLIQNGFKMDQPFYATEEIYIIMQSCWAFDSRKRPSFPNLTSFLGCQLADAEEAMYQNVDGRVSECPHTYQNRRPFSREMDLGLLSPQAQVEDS
In short: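 IC50 values determined by Eurofins Discovery.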

BaF3 [13] = test: Induction of apoptosis in mouse BaF3 cells harbouring JAK2 V617F mutant assessed as early apoptotic cells at 160 nM incubated for 24 hrs by Annexin V / propidium iodide staining based flow cytometry analysis (reference value: 14.4 %); assay type: functional; in short: as §1
[14] = Selectivity ratio of IC50 for JAK3 (unknown origin) to IC50 for JAK2 (unknown origin)
BaF3 [15] = test: Induction of cell cycle arrest in mouse BaF3 cells harbouring JAK2 […] mutant assessed as accumulation of cells at G0/G1 phase at 0.5 nM incubated for 24 hrs by propidium iodide staining based flow cytometry analysis (reference value: 56.85 %); assay type: functional
BaF3 [16] = test: Induction of apoptosis in mouse BaF3 cells harbouring JAK2 V617F mutant assessed as early apoptotic cells at 20 nM incubated for 24 hrs by Annexin V / propidium iodide staining based flow cytometry analysis (reference value: 14.4 %); assay type: functional; in short: as §1

In the case of `C=CS(=O)(=O)NCc1ccc(Nc2ncc(C)c(-c3cnn(C(C)C)c3)n2)cc1`, the viability at 0.08 µM (BaF3 [1]) is reported as 22.3%, the Activity (BaF3 [2]) is reported as 26.2% and the Activity (BaF3 [3]) is reported as 30.58%. The Activity (BaF3 [4]) was 20%, the Activity (BaF3 [5]) was 29.44% and the Activity (BaF3 [6]) was 40.1%. It also gave an Activity (BaF3 [7]) of 35.8%, an Activity (BaF3 [8]) of 69.31% and an Activity (BaF3 [9]) of 38.7%. It also gave an Activity (BaF3 [10]) of 61.14%, a viability at 0.16 µM (BaF3 [11]) of 22.9% and an IC50 [12] of 467 nM. For the same molecule, the Activity (BaF3 [13]) was 37.5%, the Ratio IC50 [14] was 54.6 and the Activity (BaF3 [15]) was 59.23%. The Activity (BaF3 [16]) was 24.7%.

In the case of `Cc1cnc(Nc2ccc3c(c2)CCN(C(=O)/C=C/CN(C)C)C3)nc1-c1cnn(C(C)C)c1`, the viability at 0.08 µM (BaF3 [1]) is reported as 38.8%, the Activity (BaF3 [2]) is reported as 15.6% and the Activity (BaF3 [3]) is reported as 27.94%. The Activity (BaF3 [4]) was 12%, the Activity (BaF3 [5]) was 33.33% and the Activity (BaF3 [6]) was 35.2%. For the same molecule, the Activity (BaF3 [7]) was 30.7%, the Activity (BaF3 [8]) was 59.42% and the Activity (BaF3 [9]) was 25.4%. It also gave an Activity (BaF3 [10]) of 56.54%, a viability at 0.16 µM (BaF3 [11]) of 19.4% and an IC50 [12] of 62 nM. The Activity (BaF3 [13]) was 48.1%, the Ratio IC50 [14] was 31 and the Activity (BaF3 [15]) was 55.96%. It also gave an Activity (BaF3 [16]) of 18.4%.
